Measurements as given in ChEMBL document CHEMBL5058577, “EUbOPEN Chemogenomics Library 2 (Multiplex)” (2022).

System: HEK-293T
Experiment: Multiplex assay against HEK293T
Type: toxicity, cell-based
Conditions: human
Procedure, shortened: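 Imaging took place on a CQ1 microscope at 37°C and 5% CO2 once compound had been added to live cells stained at seeding with Hoechst33342, BioTracker Green Microtubule Cytoskeleton Dye, MitoTracker Red and Annexin V Alexa Fluor 680. CellPathfinder machine-learning gating classed cells as Hoechst high-intensity objects or normal cells, classed normal cells as having healthy, pyknosed or fragmented nuclei, and classed pyknosed cells as mitotic or apoptotic. Tubulin, mitochondrial-mass and membrane-permeability phenotypes are per cents of the healthy-nucleus cells.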

[1] = 12 h, 1 µM, compound concentration 1 uM, replicate 1
[2] = 12 h, 1 µM, compound concentration 1 uM, replicate 2
[3] = 12 h, 10 µM, compound concentration 10 uM, replicate 1
[4] = 12 h, 10 µM, compound concentration 10 uM, replicate 2
[5] = 24 h, 1 µM, compound concentration 1 uM, replicate 1
[6] = 24 h, 1 µM, compound concentration 1 uM, replicate 2
[7] = 24 h, 10 µM, compound concentration 10 uM, replicate 1
[8] = 24 h, 10 µM, compound concentration 10 uM, replicate 2
[9] = 48 h, 1 µM, compound concentration 1 uM, replicate 1
[10] = 48 h, 1 µM, compound concentration 1 uM, replicate 2
[11] = 48 h, 10 µM, compound concentration 10 uM, replicate 1
[12] = 48 h, 10 µM, compound concentration 10 uM, replicate 2

## NCCc1cn(S(=O)(=O)c2c(Cl)nc3sccn23)c2ccccc12.O=C(O)C(=O)O
[1]
  Population Apoptotic (%): 37%
  Population Fragmented Nuclei (%): 5%
  Population Healthy Nuclei (%): 83%
  Population Hoechst High Intensity Objects (%): 7%
  Population Membrane Permeable-Phenotype (%): 0%
  Population Mitochondria Different-Phenotype (%): 53%
  Population Mitotic Cells (%): 62%
  Population Normal (%): 92%
  Population Pyknosed Nuclei (%): 11%
  Population Tubulin-Different-Phenotype (%): 40%
  Total Cell Count: 446
[2]
  Population Apoptotic (%): 52%
  Population Fragmented Nuclei (%): 8%
  Population Healthy Nuclei (%): 78%
  Population Hoechst High Intensity Objects (%): 8%
  Population Mitochondria Different-Phenotype (%): 66%
  Population Mitotic Cells (%): 47%
  Population Normal (%): 91%
  Population Pyknosed Nuclei (%): 13%
  Population Tubulin-Different-Phenotype (%): 34%
  Total Cell Count: 316
[3]
  Population Apoptotic (%): 63%
  Population Fragmented Nuclei (%): 8%
  Population Healthy Nuclei (%): 49%
  Population Hoechst High Intensity Objects (%): 22%
  Population Membrane Permeable-Phenotype (%): 0%
  Population Mitochondria Different-Phenotype (%): 96%
  Population Mitotic Cells (%): 36%
  Population Normal (%): 77%
  Population Pyknosed Nuclei (%): 42%
  Population Tubulin-Different-Phenotype (%): 88%
  Total Cell Count: 292
[4]
  Population Apoptotic (%): 64%
  Population Healthy Nuclei (%): 67%
  Population Hoechst High Intensity Objects (%): 25%
  Population Mitochondria Different-Phenotype (%): 97%
  Population Mitotic Cells (%): 35%
  Population Normal (%): 74%
  Population Pyknosed Nuclei (%): 23%
  Population Tubulin-Different-Phenotype (%): 82%
  Total Cell Count: 209
[5]
  Population Apoptotic (%): 33%
  Population Fragmented Nuclei (%): 9%
  Population Healthy Nuclei (%): 79%
  Population Hoechst High Intensity Objects (%): 6%
  Population Membrane Permeable-Phenotype (%): 1%
  Population Mitochondria Different-Phenotype (%): 28%
  Population Mitotic Cells (%): 66%
  Population Normal (%): 93%
  Population Pyknosed Nuclei (%): 11%
  Population Tubulin-Different-Phenotype (%): 26%
  Total Cell Count: 585
[6]
  Population Apoptotic (%): 41%
  Population Fragmented Nuclei (%): 12%
  Population Healthy Nuclei (%): 78%
  Population Hoechst High Intensity Objects (%): 4%
  Population Mitochondria Different-Phenotype (%): 46%
  Population Mitotic Cells (%): 58%
  Population Normal (%): 95%
  Population Pyknosed Nuclei (%): 8%
  Population Tubulin-Different-Phenotype (%): 19%
  Total Cell Count: 438
[7]
  Population Apoptotic (%): 74%
  Population Fragmented Nuclei (%): 14%
  Population Healthy Nuclei (%): 37%
  Population Hoechst High Intensity Objects (%): 34%
  Population Membrane Permeable-Phenotype (%): 2%
  Population Mitochondria Different-Phenotype (%): 83%
  Population Mitotic Cells (%): 25%
  Population Normal (%): 65%
  Population Pyknosed Nuclei (%): 48%
  Population Tubulin-Different-Phenotype (%): 44%
  Total Cell Count: 310
[8]
  Population Apoptotic (%): 75%
  Population Healthy Nuclei (%): 62%
  Population Mitochondria Different-Phenotype (%): 95%
  Population Mitotic Cells (%): 24%
  Population Pyknosed Nuclei (%): 22%
  Population Tubulin-Different-Phenotype (%): 76%
  Total Cell Count: 195
[9]
  Population Apoptotic (%): 23%
  Population Fragmented Nuclei (%): 16%
  Population Healthy Nuclei (%): 77%
  Population Hoechst High Intensity Objects (%): 3%
  Population Membrane Permeable-Phenotype (%): 0%
  Population Mitochondria Different-Phenotype (%): 22%
  Population Mitotic Cells (%): 76%
  Population Normal (%): 96%
  Population Pyknosed Nuclei (%): 6%
  Population Tubulin-Different-Phenotype (%): 19%
  Total Cell Count: 972
[10]
  Population Apoptotic (%): 47%
  Population Fragmented Nuclei (%): 12%
  Population Healthy Nuclei (%): 82%
  Population Hoechst High Intensity Objects (%): 5%
  Population Membrane Permeable-Phenotype (%): 1%
  Population Mitochondria Different-Phenotype (%): 23%
  Population Mitotic Cells (%): 52%
  Population Normal (%): 94%
  Population Pyknosed Nuclei (%): 5%
  Population Tubulin-Different-Phenotype (%): 14%
  Total Cell Count: 678
[11]
  Population Apoptotic (%): 53%
  Population Fragmented Nuclei (%): 27%
  Population Healthy Nuclei (%): 24%
  Population Hoechst High Intensity Objects (%): 62%
  Population Membrane Permeable-Phenotype (%): 11%
  Population Mitochondria Different-Phenotype (%): 74%
  Population Mitotic Cells (%): 46%
  Population Normal (%): 37%
  Population Pyknosed Nuclei (%): 47%
  Population Tubulin-Different-Phenotype (%): 55%
  Total Cell Count: 294
[12]
  Population Apoptotic (%): 78%
  Population Fragmented Nuclei (%): 19%
  Population Healthy Nuclei (%): 47%
  Population Hoechst High Intensity Objects (%): 47%
  Population Membrane Permeable-Phenotype (%): 1%
  Population Mitochondria Different-Phenotype (%): 75%
  Population Mitotic Cells (%): 21%
  Population Normal (%): 52%
  Population Pyknosed Nuclei (%): 33%
  Population Tubulin-Different-Phenotype (%): 52%
  Total Cell Count: 212
